# Experimental data reported in ChEMBL document CHEMBL1275287, “Synthesis and molluscicidal evaluation of some new pyrazole, isoxazole, pyridine, pyrimidine, 1,4-thiazine and 1,3,4-thiadiazine derivatives incorporating benzofuran moiety” (Eur J Med Chem, 2010).
# The source made the active and inactive calls. No cut-off for these calls is given here.
# Legend:
# Assay type in all cases: functional, organism-based
# Biomphalaria alexandrina [1] = experiment: Molluscicidal activity against Biomphalaria alexandrina at 1 ppm after 24 hrs
# Method in brief: (§1)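 Field-collected snails (about 7 mm shell diameter) held in the lab 10 days before testing and fed lettuce daily. Compound dissolved with two drops Tween 20 plus 2 mL DMSO, then suspended in untreated raw Nile/canal water in aerated glass jars. Three concentrations between 1 and 10 ppm; ten snails per jar, 24 h at 25 °C. Triplicate runs; mean killed snails recorded. Controls received water with Tween 20/DMSO only.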
# Biomphalaria alexandrina [2] = experiment: Molluscicidal activity against Biomphalaria alexandrina at 10 ppm after 24 hrs; method in brief: as §1
# Biomphalaria alexandrina [3] = experiment: Molluscicidal activity against Biomphalaria alexandrina at 5 ppm after 24 hrs; method in brief: as §1
SMILES,Activity (Biomphalaria alexandrina [1]),Activity (Biomphalaria alexandrina [2]),Activity (Biomphalaria alexandrina [3])
O=C(/C=C/c1cn(-c2ccccc2)nc1-c1cc2ccccc2o1)c1cc2ccccc2o1,inactive,Active,Active
O=C(c1cc2ccccc2o1)C(Br)C(Br)c1cn(-c2ccccc2)nc1-c1cc2ccccc2o1 (stereo unspecified),inactive,inactive,inactive
S=C1N=C(c2cn(-c3ccccc3)nc2-c2cc3ccccc3o2)CC(c2cc3ccccc3o2)N1 (stereo unspecified),inactive,inactive,inactive
Cc1cn2c(nc1=O)S/C(=C\c1cn(-c3ccccc3)nc1-c1cc3ccccc3o1)C(c1cc3ccccc3o1)=N2,inactive,inactive,inactive
O=C(Nc1ccc([N+](=O)[O-])cc1Cl)c1cc(Cl)ccc1O,Active,Active,Active
NC(=S)N1N=C(c2cc3ccccc3o2)CC1c1cn(-c2ccccc2)nc1-c1cc2ccccc2o1 (stereo unspecified),inactive,inactive,inactive
c1ccc(-n2cc(C3CC(c4cc5ccccc5o4)=NO3)c(-c3cc4ccccc4o3)n2)cc1 (stereo unspecified),inactive,inactive,inactive
c1ccc(-n2cc(C3CC(c4cc5ccccc5o4)=NN3)c(-c3cc4ccccc4o3)n2)cc1 (stereo unspecified),inactive,Active,Active
N#Cc1c(-c2cn(-c3ccccc3)nc2-c2cc3ccccc3o2)cc(-c2cc3ccccc3o2)nc1N,inactive,Active,Active
C(=C1/Sc2nncn2N=C1c1cc2ccccc2o1)/c1cn(-c2ccccc2)nc1-c1cc2ccccc2o1,inactive,Active,Active
C(=C1/Sc2ccccc2N=C1c1cc2ccccc2o1)/c1cn(-c2ccccc2)nc1-c1cc2ccccc2o1,inactive,inactive,inactive
O=C(/C(Br)=C/c1cn(-c2ccccc2)nc1-c1cc2ccccc2o1)c1cc2ccccc2o1,inactive,inactive,inactive
